# Laboratory results reported in ChEMBL document CHEMBL1125823, “2-Phenylindole-linked [2-(aminoalkyl)pyridine]dichloroplatinum(II): complexes with a selective action on estrogen receptor positive mammary tumors” (1991).
# How the values were obtained:
# [1] = test system: MCF7; experiment: Effect on Estrogen receptor positive MCF-7 human breast cancer cell proliferation at 1x10E-6M (control = 62.7+/-8.8); type: functional
# Outline: (§1)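 MCF-7 cells were kept in MEM with 5% charcoal-treated newborn calf serum and phenol red for 2 weeks, then about 2×10^4 cells were plated per well. Compounds in 0.1% DMF were added 2 days later and renewed on day 4; DMF alone served as control. Coulter cell counts were taken on day 5; mean of six dishes ± SD; % T/C.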
# [2] = test system: MCF7; experiment: Effect on Estrogen receptor positive MCF-7 human breast cancer cell proliferation at 5x10E-6M (control = 62.7+/-8.8); type: functional; outline: as §1
# [3] = test system: MCF7; experiment: Effect on Estrogen receptor positive MCF-7 human breast cancer cell proliferation at 5x10E-7M (control = 62.7+/-8.8); type: functional; outline: as §1
# [4] = test system: MCF7; experiment: Effect on [3H]thymidine incorporation into estrogen receptor positive MCF-7 human breast cancer cells at 5x10E-7M (control=48.6+/-3.6); type: functional
# Outline: (§2)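 MCF-7 cells in improved MEM with glutamine, gentamycin and 5% newborn calf serum, switched to charcoal-treated serum two weeks ahead; phenol red present; 37 °C, 5% CO2. About 2×10^4 cells plated per well; compound in 0.1% DMF added 2 days later, renewed on day 4; labelled 3 days later with 1 μCi [3H]thymidine per well for 2 h; cpm/dish, mean of six dishes ± SD.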
# [5] = test system: MCF7; experiment: Effect on [3H]thymidine incorporation into estrogen receptor positive MCF-7 human breast cancer cells at 1x10E-6M (control = 48.6+/-3.6); type: functional
# Outline: (§3)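 MCF-7 cells were grown in MEM with charcoal-treated 5% newborn calf serum and phenol red, then treated with compounds in 0.1% DMF (renewed on day 4) alongside DMF controls. They were labeled 3 days later with 1 µCi [³H]thymidine per well for 2 h, and incorporated radioactivity per dish was measured; mean of six dishes ± SD; % T/C.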
# [6] = test system: MCF7; experiment: Effect on [3H]thymidine incorporation into estrogen receptor positive MCF-7 human breast cancer cells at 5x10E-6M (control = 48.6+/-3.6); type: functional; outline: as §2
# [7] = target: T1, Estrogen receptor (Mus musculus) (UniProt O08537+P19785); experiment: Percent inhibition of estrone stimulated uterotrophic effect in mice at 15 ug; type: functional
# T1 sequence (O08537 whole entry, looked up): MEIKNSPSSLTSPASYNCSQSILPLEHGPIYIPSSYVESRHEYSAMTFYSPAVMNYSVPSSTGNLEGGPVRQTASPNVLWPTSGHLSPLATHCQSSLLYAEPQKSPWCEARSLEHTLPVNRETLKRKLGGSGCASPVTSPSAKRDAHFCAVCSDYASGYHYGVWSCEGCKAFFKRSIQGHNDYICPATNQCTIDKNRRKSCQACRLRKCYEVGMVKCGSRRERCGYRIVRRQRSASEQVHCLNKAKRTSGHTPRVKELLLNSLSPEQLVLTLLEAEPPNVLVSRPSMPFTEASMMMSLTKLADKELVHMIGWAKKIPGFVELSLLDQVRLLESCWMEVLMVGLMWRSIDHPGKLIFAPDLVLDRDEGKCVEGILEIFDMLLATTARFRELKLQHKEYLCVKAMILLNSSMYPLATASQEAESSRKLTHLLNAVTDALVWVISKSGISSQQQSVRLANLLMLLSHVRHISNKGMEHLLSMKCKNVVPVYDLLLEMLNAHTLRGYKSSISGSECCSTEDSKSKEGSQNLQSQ
# T1 sequence (P19785 whole entry, looked up): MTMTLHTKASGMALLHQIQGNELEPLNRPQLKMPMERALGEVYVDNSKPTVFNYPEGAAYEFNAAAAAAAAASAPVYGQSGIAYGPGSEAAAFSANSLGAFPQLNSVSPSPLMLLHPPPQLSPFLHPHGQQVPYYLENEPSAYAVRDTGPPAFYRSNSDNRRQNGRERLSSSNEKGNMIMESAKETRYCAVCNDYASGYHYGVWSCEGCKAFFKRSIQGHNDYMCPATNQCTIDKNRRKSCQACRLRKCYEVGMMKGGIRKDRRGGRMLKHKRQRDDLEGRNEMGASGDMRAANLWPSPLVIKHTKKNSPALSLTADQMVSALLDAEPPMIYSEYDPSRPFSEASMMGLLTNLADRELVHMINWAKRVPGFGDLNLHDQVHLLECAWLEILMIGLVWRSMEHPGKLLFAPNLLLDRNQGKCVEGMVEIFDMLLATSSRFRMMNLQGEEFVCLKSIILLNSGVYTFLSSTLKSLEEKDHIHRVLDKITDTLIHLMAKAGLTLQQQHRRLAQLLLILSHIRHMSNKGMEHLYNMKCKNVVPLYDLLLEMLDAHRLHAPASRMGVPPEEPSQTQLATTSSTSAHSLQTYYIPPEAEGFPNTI
# Outline: (§4)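 Immature mice given test compound per animal sc on three consecutive days together with 0.4 μg estrone/animal/day. Killed 24 h after last injection; uteri fixed in Bouin, dried 100 °C 24 h and weighed. Inhibition = 100 − [(W_S,T − W_V)/(W_S − W_V) × 100] using relative uterus weights; 6-10 animals; Wilcoxon-Mann-Whitney U test.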
# [8] = target: T1, Estrogen receptor (Mus musculus); experiment: Percent inhibition of estrone stimulated uterotrophic effect in mice at 150 ug; type: functional; outline: as §4
# [9] = target: T1, Estrogen receptor (Mus musculus); experiment: Uterotrophic effect in mice as relative uterine weight(mg) at 15 ug (control = 14.5+/-2.1); type: functional, tissue-based
# Outline: (§5)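 Immature mice dosed sc per animal on three consecutive days; vehicle controls. Killed and weighed 24 h after last injection; uteri fixed in Bouin solution 2 h, washed with alcoholic LiCl, dried at 100 °C for 24 h. Relative uterus weight = uterine dry weight (mg)/body weight (g) × 100; mean of 6-10 animals ± SD.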
# [10] = target: T1, Estrogen receptor (Mus musculus); experiment: Uterotrophic effect in mice as relative uterine weight(mg) at 150 ug (control = 14.5+/-2.1); type: functional, tissue-based; outline: as §5
# [11] = test system: MCF7; experiment: Effect on Estrogen receptor positive MCF-7 human breast cancer cell proliferation at 1x10E-6M; type: functional; outline: as §1
# [12] = test system: MCF7; experiment: Effect on Estrogen receptor positive MCF-7 human breast cancer cell proliferation at 5x10E-6M; type: functional; outline: as §1
# [13] = test system: MCF7; experiment: Effect on Estrogen receptor positive MCF-7 human breast cancer cell proliferation at 5x10E-7M; type: functional; outline: as §1
# [14] = target: T1, Estrogen receptor (Mus musculus); experiment: Anti-uterotrophic effect in hormone-dependent transplant MXT bearing mice as relative uterine weight in treated and control mice at 12.2 mg (control=100+/-24); type: functional
# [15] = species: Mus musculus; experiment: Anti-tumor activity in hormone-dependent transplant MXT mammary tumor bearing mice at 12.2 mg (control=197+/-130); type: functional
# [16] = target: T1, Estrogen receptor (Mus musculus); experiment: Anti-uterotrophic effect in mice as relative uterine weight(mg) at 15 ug; type: functional
# Outline: (§6)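 Immature mice received the compound sc per animal on three consecutive days, alone or with 0.4 µg estrone per animal per day. Uteri were taken 24 h after the last injection, Bouin-fixed, dried at 100 °C for 24 h and weighed. Relative uterus weight = dry weight (mg)/body weight (g) × 100; mean of 6-10 animals ± SD; Mann-Whitney U test.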
# [17] = target: T1, Estrogen receptor (Mus musculus); experiment: Anti-uterotrophic effect in mice as relative uterine weight(mg) at 150 ug; type: functional; outline: as §6
# [18] = test system: MCF7; experiment: Effect on [3H]thymidine incorporation into estrogen receptor positive MCF-7 human breast cancer cells at 1x10E-6M; type: functional; outline: as §3
# [19] = test system: MCF7; experiment: Effect on [3H]thymidine incorporation into estrogen receptor positive MCF-7 human breast cancer cells at 5x10E-6M; type: functional; outline: as §2
# [20] = test system: MCF7; experiment: Effect on [3H]thymidine incorporation into estrogen receptor positive MCF-7 human breast cancer cells at 5x10E-7M
# [21] = species: Mus musculus; experiment: Relative tumor weight in treated compared to control mice bearing hormone-dependent transplanted MXT mammary tumors at 12.2 mg
# [22] = test system: MCF7; experiment: Effect on Estrogen receptor positive MCF-7 human breast cancer cell proliferation at 1x10E-6M (control = 63.8+/-9.0); type: functional; outline: as §1
# [23] = test system: MCF7; experiment: Effect on Estrogen receptor positive MCF-7 human breast cancer cell proliferation at 5x10E-6M (control = 63.8+/-9.0); type: functional; outline: as §1
# [24] = test system: MCF7; experiment: Effect on Estrogen receptor positive MCF-7 human breast cancer cell proliferation at 5x10E-7M (control = 63.8+/-9.0); type: functional; outline: as §1
# [25] = test system: MCF7; experiment: Effect on [3H]-thymidine incorporation into estrogen receptor positive MCF-7 human breast cancer cells at 5x10E-7M (control = 42.6+/-2.8); type: functional; outline: as §3
# [26] = test system: MCF7; experiment: Effect on [3H]thymidine incorporation into estrogen receptor positive MCF-7 human breast cancer cells at 1x10E-6M (control = 42.6+/-2.8); type: functional; outline: as §3
# [27] = test system: MCF7; experiment: Effect on [3H]thymidine incorporation into estrogen receptor positive MCF-7 human breast cancer cells at 5x10E-6M (control = 42.6+/-2.8); type: functional; outline: as §2
# [28] = target: T1, Estrogen receptor (Mus musculus); experiment: Uterotrophic effect in mice as relative uterine weight(mg) at 15 ug (control = 12.3+/-3.7); type: functional, tissue-based; outline: as §5
# [29] = target: T1, Estrogen receptor (Mus musculus); experiment: Uterotrophic effect in mice as relative uterine weight(mg) at 150 ug (control = 12.3+/-3.7); type: functional, tissue-based; outline: as §5
# [30] = test system: MCF7; experiment: Effect on [3H]thymidine incorporation into estrogen receptor positive MCF-7 human breast cancer cells at 5x10E-6M (control = 7.7+/-0.8); type: functional; outline: as §2
# [31] = test system: MCF7; experiment: Effect on Estrogen receptor positive MCF-7 human breast cancer cell proliferation at 1x10E-6M (control = 22.3+/-3.3); type: functional; outline: as §1
# [32] = test system: MCF7; experiment: Effect on Estrogen receptor positive MCF-7 human breast cancer cell proliferation at 5x10E-6M (control = 22.3+/-3.3); type: functional; outline: as §1
# [33] = test system: MCF7; experiment: Effect on [3H]thymidine incorporation into estrogen receptor positive MCF-7 human breast cancer cells at 1x10E-6M (control = 7.7+/-0.8); type: functional; outline: as §3
# [34] = target: T1, Estrogen receptor (Mus musculus); experiment: Uterotrophic effect in mice as relative uterine weight(mg) at 15 ug (control = 12.4+/-3.7); type: functional, tissue-based; outline: as §5
# [35] = species: Mus musculus; experiment: Relative tumor weight in treated compared to control mice bearing hormone-dependent transplanted MXT mammary tumors at 12.4 mg; type: functional
# [36] = species: Mus musculus; experiment: Relative tumor weight in treated compared to control mice bearing hormone-dependent transplanted MXT mammary tumors at 6.2 mg; type: functional
# [37] = target: T1, Estrogen receptor (Mus musculus); experiment: Uterotrophic effect in mice as relative uterine weight(mg) at 150 ug (control = 12.4+/-3.7); type: functional, tissue-based; outline: as §5
# [38] = target: T1, Estrogen receptor (Mus musculus); experiment: Anti-uterotrophic effect in hormone-dependent transplant MXT bearing mice as relative uterine weight in treated and control mice at 12.4 mg (control=100+/-30); type: functional
# [39] = target: T1, Estrogen receptor (Mus musculus); experiment: Anti-uterotrophic effect in hormone-dependent transplant MXT bearing mice as relative uterine weight in treated and control mice at 6.2 mg (control=100+/-30); type: functional
# [40] = species: Mus musculus; experiment: Anti-tumor activity in hormone-dependent transplant MXT mammary tumor bearing mice at 12.4 mg (control=534+/-652); type: functional
# [41] = species: Mus musculus; experiment: Anti-tumor activity in hormone-dependent transplant MXT mammary tumor bearing mice at 6.2 mg (control=534+/-652); type: functional
compound,measurement,setting,value
Oc1ccc(-c2cc3cc(O)ccc3n2CCCCCCNCc2ccccn2)cc1,Cell no/dish,[1],334000
same,Cell no/dish,[2],195000
same,Cell no/dish,[3],335000
same,[3H] thymidinecpm/dish,[4],22800
same,Activity,[5],20000
same,Activity,[6],9600
same,inhibition,[7],18%
same,inhibition,[8],5%
same,Relative uterus weight,[9],13.6 mg
same,Relative uterus weight,[10],22.1 mg
same,T/C,[11],53%
same,T/C,[12],31%
same,T/C,[13],54%
same,T/C,[14],78%
same,Tumor weight,[15],158 mg
same,Relative uterus weight,[16],40.6 mg
same,Relative uterus weight,[17],46.1 mg
same,T/C,[18],41%
same,T/C,[19],20%
same,T/C,[20],47%
same,T/C,[21],80%
Cc1c(-c2ccc(O)cc2)n(CCCCCCCNCc2ccccn2)c2ccc(O)cc12,Cell no/dish,[22],264000
same,Cell no/dish,[23],146000
same,Cell no/dish,[24],369000
same,[3H] thymidinecpm/dish,[25],14500
same,Activity,[26],11300
same,Activity,[27],2200
same,inhibition,[7],11%
same,inhibition,[8],48%
same,Relative uterus weight,[28],15.2 mg
same,Relative uterus weight,[29],19 mg
same,T/C,[11],41%
same,T/C,[12],23%
same,T/C,[13],58%
same,Relative uterus weight,[16],41.9 mg
same,Relative uterus weight,[17],29.4 mg
same,T/C,[18],27%
same,T/C,[19],5%
same,T/C,[20],34%
Cc1c(-c2ccc(O)cc2)n(CCCCCCNCc2ccccn2)c2ccc(O)cc12,Activity,[30],400
same,Cell no/dish,[31],106000
same,Cell no/dish,[32],52000
same,Activity,[33],1000
same,inhibition,[8],31%
same,Relative uterus weight,[34],27.9 mg
same,T/C,[11],48%
same,T/C,[12],23%
same,T/C,[35],31%
same,T/C,[36],71%
same,Relative uterus weight,[37],24.9 mg
same,T/C,[38],137%
same,T/C,[39],119%
same,Tumor weight,[40],169 mg
same,Relative uterus weight,[16],46.6 mg
same,Relative uterus weight,[17],36.9 mg
same,Tumor weight,[41],378 mg
same,T/C,[18],13%
same,T/C,[19],5%
